Measurements: PMC6663923 (Acta Pharmaceutica Sinica. B, 2019)
Read-outs that look alike come from different tables or passages of the source. Blank lines part the entries; values can stand above or below the molecule they belong to.

Key:
[1] = target: T1, recombinant LSD1 (Homo sapiens, UniProt O60341); test: LSD1 enzymatic assay; type: biochemical
[2] = target: T1, recombinant LSD1; test: Reversibility analysis; type: biochemical; settings: 80-fold dilution
Procedure, shortened: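 Recombinant LSD1 (2.5 μg) was preincubated for 1 h with the test compound (312.5 μmol/L), a reference inhibitor (600 μmol/L) or DMSO. Aliquots were then diluted 80-fold into HRP-coupled assay solution containing substrate and coupling reagents, and residual demethylase activity was measured.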

[3] = tested on: glioma stem cells (GSCs); settings: cited from earlier work

Structure (SMILES): O=C(O)c1ccc(CN2CCC(CN[C@@H]3C[C@H]3c3ccccc3)CC2)cc1 [GSK2879552]
- reversibility of LSD1 inhibition (in words) [2]: failed to recover the activity of LSD1

Structure (SMILES): CCCSc1nc(Sc2nc3ccccc3s2)c2nnn(CCOCCO)c2n1 [Compound 8l]
- LSD1 inhibitory effect (in words) ([1]; recombinant LSD1): moderate inhibitory effect

Structure (SMILES): NC1CC1c1cccc(OCC[C@H](NC(=O)c2ccccc2)C(=O)NCc2ccccc2)c1 (stereo partly drawn) [NCL-1]
- cell viability of GSCs (in words) [3]: significantly reduced the cell viability

Next, values leading:

- IC50 ([1]; LSD1 IC50, recombinant LSD1): > 10000 nM
Structure (SMILES): OCCNc1cc(Sc2nnnn2-c2ccccc2)nc(SCc2ccccc2)n1 [Compound 22b, 2-((2-(Benzylthio)-6-((1-phenyl-1H-tetrazol-5-yl)thio)pyrimidin-4-yl)amino)ethan-1-ol]

- IC50 ([1]; LSD1 IC50, recombinant LSD1): 140 nM
Structure (SMILES): C#CCSc1nc(Sc2nnnn2-c2ccccc2)c2nnn(Cc3ccc(OC)cc3)c2n1 [Compound 15y]

- IC50 ([1]; read-out: LSD1 IC50, recombinant LSD1): 55 nM
Structure (SMILES): C#CCSc1nc(Sc2nnnn2-c2ccccc2)c2nnn(Cc3ccc(C(C)C)cc3)c2n1 [Compound 15x]
